Assay results as given in ChEMBL document CHEMBL1122670, “Synthesis of previously inaccessible quinazolines and 1,4-benzodiazepines as potential anticonvulsants” (J Med Chem, 1984).
Active and inactive are the calls of the source.

Key:
Mus musculus [1] = experiment: Evaluated for seizure threshold test at a dose 25 mg/kg &MST is the metrazole seizure threshold to persistent clonus; I = Inactive.; format: functional, organism-based; set-up: dose 25 mg/kg
Summary of the method: (§1)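 0.5% pentylenetetrazol (with 0.9% NaCl and 0.001% heparin) was infused into a lateral tail vein at 6.31 μL/s. Time to 3 s of persistent clonus (MST) or hindlimb tonic flexion (MMT) was converted to mg/kg infused. Tested at 0.5 h (some at 4 h or 1 h). Results are % change from controls, by Student's t test.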

Mus musculus [2] = experiment: Effective dose (ED50) was determined in sc Met (pentylenetetrazole) seizure threshold test; I = Inactive.; format: functional, organism-based
Summary of the method: (§2)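 ADD Program screen in mice. Doses of 30, 100, 300 and 600 mg/kg were given, four animals per dose, with tests at 30 min and at 4 h. sc Met endpoint: no threshold seizure (single clonic spasm of 5 s) after an sc convulsant dose 99 of pentylenetetrazol. Rotorod assessed acute neurotoxicity. ED50/TD50 were estimated graphically; Litchfield-Wilcoxon 95% confidence limits were added for selected cases.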

Mus musculus [3] = experiment: Evaluated for seizure threshold test at a dose 25 mg/kg &MMT is the maximal metrazole threshold to tonic flexion; I = Inactive.; format: functional, organism-based; set-up: dose 25 mg/kg; summary of the method: as §1
Mus musculus [4] = organism: Mus musculus; experiment: Compound was determined in rotarod test and expressed as TD50; I = Inactive.; format: ADME, organism-based; conditions: in vivo; summary of the method: as §2
Mus musculus [5] = experiment: Evaluated for seizure threshold test at a dose 25 mg/kg &MST is the metrazole seizure threshold to persistent clonus; format: functional
Summary of the method: (§3)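 At 0.5 h (some at 1 or 4 h), 0.5% pentylenetetrazol in 0.9% NaCl with 0.001% heparin was infused into the tail vein at 6.31 μL/s. Time to 3 s persistent clonus (MST) or tonic flexion (MMT) was converted to mg/kg, reported as % change vs controls, Student's t test.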

Mus musculus [6] = experiment: Effective dose (ED50) was determined in sc Met (pentylenetetrazole) seizure threshold test; I = Inactive at all doses including 600 mg/kg; format: functional, organism-based; set-up: dose 600 mg/kg; summary of the method: as §2
[7] = Compound was evaluated for median lethal dose; format: ADME, organism-based; conditions: mouse, in vivo
[8] = Compound was determined in rotarod test and expressed as TD50; format: ADME, organism-based; conditions: mouse, in vivo
Summary of the method: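 ADD Program screen in mice. Doses of 30, 100, 300 and 600 mg/kg were given, four animals per dose, with tests at 30 min and at 4 h. sc Met endpoint: no threshold seizure (single clonic spasm of 5 s) after an sc convulsant dose 99 of pentylenetetrazol. Rotorod assessed acute neurotoxicity.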

Mus musculus [9] = experiment: Evaluated for seizure threshold test at a dose 25 mg/kg &MMT is the maximal metrazole threshold to tonic flexion.; format: functional; summary of the method: as §1
Mus musculus [10] = experiment: Evaluated for seizure threshold test at a dose 30 mg/kg &MMT is the maximal metrazole threshold to tonic flexion.; format: functional; summary of the method: as §3
[11] = tested on: GABA-A receptor; anion channel; experiment: Inhibition of binding to GABA-A central benzodiazepine receptor (Inactive); format: protein-complex assay, Mus musculus
Mus musculus [12] = experiment: Evaluated for seizure threshold test at a dose 30 mg/kg &MST is the metrazole seizure threshold to persistent clonus; I = Inactive; format: functional, organism-based; set-up: dose 30 mg/kg; summary of the method: as §1
Mus musculus [13] = experiment: Effective dose (ED50) was determined in sc Met (pentylenetetrazole) seizure threshold test; format: functional; summary of the method: as §2
Mus musculus [14] = experiment: Evaluated for seizure threshold test at a dose 300 mg/kg & MST is the metrazole seizure threshold to persistent clonus; I = Inactive.; format: functional, organism-based; set-up: dose 300 mg/kg; summary of the method: as §1
Mus musculus [15] = experiment: Evaluated for seizure threshold test at a dose 300 mg/kg & MMT is the maximal metrazole threshold to tonic flexion; format: functional; summary of the method: as §1
Mus musculus [16] = experiment: Evaluated for seizure threshold test at a dose 300 mg/kg &MMT is the maximal metrazole threshold to tonic flexion.; format: functional; summary of the method: as §1
Mus musculus [17] = experiment: Evaluated for seizure threshold test at a dose 300 mg/kg &MST is the metrazole seizure threshold to persistent clonus; format: functional; summary of the method: as §3
Mus musculus [18] = experiment: Evaluated for seizure threshold test at a dose 300 mg/kg &MMT is the maximal metrazole threshold to tonic flexion; I = Inactive; format: functional, organism-based; set-up: dose 300 mg/kg; summary of the method: as §3
Mus musculus [19] = experiment: Evaluated for seizure threshold test at a dose 300 mg/kg &MST is the metrazole seizure threshold to persistent clonus; NA - Inactive.; format: functional, organism-based; set-up: dose 300 mg/kg; summary of the method: as §1
Mus musculus [20] = experiment: Evaluated for seizure threshold test at a dose 50 mg/kg &MST is the metrazole seizure threshold to persistent clonus; format: functional; summary of the method: as §3
Mus musculus [21] = experiment: Evaluated for seizure threshold test at a dose 50 mg/kg &MMT is the maximal metrazole threshold to tonic flexion.; format: functional; summary of the method: as §3
Mus musculus [22] = experiment: Evaluated for seizure threshold test at a dose 30 mg/kg &MST is the metrazole seizure threshold to persistent clonus; format: functional; summary of the method: as §3
Mus musculus [23] = experiment: Evaluated for seizure threshold test at a dose 75 mg/kg &MST is the metrazole seizure threshold to persistent clonus; I = Inactive.; format: functional, organism-based; set-up: dose 75 mg/kg; summary of the method: as §1
Mus musculus [24] = experiment: Evaluated for seizure threshold test at a dose 75 mg/kg &MMT is the maximal metrazole threshold to tonic flexion.; format: functional; summary of the method: as §1

In the case of `Cc1cc2c(-c3ccccc3F)ncnc2c(C#N)c1C`, the Change (Mus musculus [1]) is reported as “Not significant”, the ED50 (Mus musculus [2]) is reported as “inactive” and the Change (Mus musculus [3]) is reported as “Not significant”. For the same compound, the TD50 (Mus musculus [4]) was “Not Active”.

For `Cc1cc2c(C)nc(O)nc2c(C#N)c1C`, the Change (Mus musculus [1]) was “Not significant”, the ED50 (Mus musculus [2]) was “inactive” and the Change (Mus musculus [3]) was “Not significant”. For the same compound, the TD50 (Mus musculus [4]) was “Not Active”.

With `Cc1cc2c(-c3ccccc3)ncnc2c(C#N)c1C` the Change (Mus musculus [1]) was “Not significant”, the ED50 (Mus musculus [2]) was “inactive” and the Change (Mus musculus [3]) was “Not significant”. For the same compound, the TD50 (Mus musculus [4]) was “Not Active”.

For `Cc1cc2c(c(C#N)c1C)NC=NC2C` (stereo not given), the Change (Mus musculus [5]) was -36%, the ED50 (Mus musculus [6]) was “inactive” and the LD50 [7] was 150 mg/kg. The TD50 [8] was 51.5 mg/kg and the Change (Mus musculus [9]) was -56%.

With `Cc1cc2c(C)ncnc2c(C#N)c1C` the Change (Mus musculus [10]) was -24%, the IC50 [11] was “Not Active” and the ED50 (Mus musculus [6]) was “inactive”. The LD50 [7] was 150 mg/kg, the TD50 [8] was 45 mg/kg and the Change (Mus musculus [12]) was “inactive”.

With `Cc1cc(C(=O)C2CCCCC2)c(N)c(C#N)c1C` the ED50 (Mus musculus [13]) was 410 mg/kg, the Change (Mus musculus [14]) was “Not significant” and the TD50 [8] was greater than 600 mg/kg. It also gave a Change (Mus musculus [15]) of 17%.

Compound `CC(=O)c1cc(C)c(C)c(C#N)c1N` has an ED50 (Mus musculus [13]) of 300 mg/kg, a Change (Mus musculus [16]) of 13% and a Change (Mus musculus [17]) of 15%. It also gave a TD50 [8] greater than 600 mg/kg.

With `Cc1cc2c(c(C#N)c1C)NC(=O)CN=C2C1CC1` the Change (Mus musculus [17]) was 300%, the IC50 [11] was “Not Active” and the Change (Mus musculus [18]) was “inactive”. For the same compound, the ED50 (Mus musculus [6]) was “inactive” and the TD50 [8] was 600 mg/kg.

For `CC(=O)c1cc(-c2ccccc2)c(-c2ccccc2)c(C#N)c1N`, the Change (Mus musculus [19]) was “inactive”, the ED50 (Mus musculus [13]) was 260 mg/kg and the Change (Mus musculus [16]) was 20%. It also gave a TD50 [8] greater than 600 mg/kg.

With `Cc1cc2c(C3CCCCC3)nc(O)nc2c(C#N)c1C` the ED50 (Mus musculus [13]) was 260 mg/kg, the Change (Mus musculus [17]) was 44% and the IC50 [11] was “Not Active”. For the same compound, the Change (Mus musculus [18]) was “inactive” and the TD50 [8] was greater than 600 mg/kg.

For `Cc1cc(C(=O)c2ccccc2Cl)c(N)c(C#N)c1C`, the Change (Mus musculus [1]) was “Not significant”, the ED50 (Mus musculus [2]) was “inactive” and the Change (Mus musculus [3]) was “Not significant”. The TD50 (Mus musculus [4]) was “Not Active”.

`Cc1ccccc1-n1c(C)nc2ccccc2c1=O` [METHAQUALONE] showed a Change (Mus musculus [20]) of 42%, a Change (Mus musculus [10]) of 17% and a Change (Mus musculus [21]) of 40%. For the same compound, the Change (Mus musculus [22]) was 18%.

For `Cc1cc(C(=O)c2ccccc2)c(O)c(C#N)c1C`, the Change (Mus musculus [1]) was “Not significant”, the ED50 (Mus musculus [2]) was “inactive” and the Change (Mus musculus [3]) was “Not significant”. For the same compound, the TD50 (Mus musculus [4]) was “Not Active”.

With `Cc1cc2c(c(C#N)c1C)NC=NC2C1CC1` (stereo not given) the Change (Mus musculus [1]) was “Not significant”, the ED50 (Mus musculus [2]) was “inactive” and the Change (Mus musculus [3]) was “Not significant”. The TD50 (Mus musculus [4]) was “Not Active”.

In the case of `Cc1cc2c(c(C#N)c1C)NC(=O)NC2C` (stereo not given), the Change (Mus musculus [23]) is reported as “Not significant”, the ED50 (Mus musculus [6]) is reported as “inactive” and the Change (Mus musculus [24]) is reported as -16%. For the same compound, the TD50 [8] was 300 mg/kg.
